According to ChEMBL document CHEMBL4138266, “Lysine Analogue of Polymyxin B as a Significant Opportunity for Photodynamic Antimicrobial Chemotherapy” (ACS Med Chem Lett, 2018):
Values after ≈ are worked out from the molar mass of the structure shown. Active and inactive are the calls of the source. The rule behind the calls is not given here.

What was measured:
Escherichia coli [1] = test: Photobactericidal activity against Escherichia coli CIP54.8T irradiated with white light at 4.83 mW/cm2 for 20 hrs; assay type: functional; conditions: light or radiation study
How it was run: (§1)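 Minimal bactericidal concentration (MBC) was determined in tryptic soy medium with log-phase bacteria at 37 °C. Plates were either kept in the dark or given 20 h of white light at 4.83 mW/cm². MBC was taken as the concentration killing 99.99% of bacteria, i.e. a 4-log reduction versus the untreated control.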

Pseudomonas aeruginosa [2] = test: Photobactericidal activity against Pseudomonas aeruginosa assessed as PI-positive and PS-positive cell population at 1 uM incubated for 30 mins followed by 1 washing by propidium iodide staining based flow cytometry; assay type: functional
How it was run: (§2)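 Bacteria were incubated with 1 µM conjugate for 30 min at 37 °C, washed with saline, then stained with propidium iodide (0.01 mg/mL) to assess viability. Samples were analysed by flow cytometry. Q1 is the PI-positive (permeable membrane) population; Q2 is double positive for PI and photosensitizer fluorescence.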

Escherichia coli [3] = test: Bactericidal activity against Escherichia coli CIP54.8T incubated for 30 mins under dark conditions; assay type: organism-based; conditions: 0.5 h; how it was run: as §1
Staphylococcus aureus [4] = test: Photobactericidal activity against Staphylococcus aureus assessed as dead bacteria with permeable membrane at 1 uM incubated for 30 mins followed by 3 washings by propidium iodide staining based flow cytometry; assay type: functional; how it was run: as §2
Staphylococcus aureus [5] = test: Photobactericidal activity against Staphylococcus aureus at 10 uM pretreated for 30 mins followed by compound wash out with subsequent irradiation with white light at 4.83 mW/cm2; assay type: functional, organism-based
How it was run: (§3)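 Bacteria were pre-incubated with conjugate in 1X PBS (P. aeruginosa at 1 µM), then washed three times with PBS. They were irradiated with white LED light (4.83 mW/cm²; 7 J/cm² corresponds to 24 min) at 37 °C. Survival, as % of initial density, was plotted against cumulative light fluence.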

Escherichia coli [6] = test: Photobactericidal activity against Escherichia coli at 10 uM pretreated for 30 mins followed by compound wash out with subsequent irradiation with white light at 4.83 mW/cm2; assay type: functional, organism-based; how it was run: as §3
Staphylococcus aureus [7] = test: Photobactericidal activity against Staphylococcus aureus assessed as live bacterial population at 1 uM incubated for 30 mins followed by 1 washing by propidium iodide staining based flow cytometry; assay type: functional; how it was run: as §2
Escherichia coli [8] = test: Photobactericidal activity against Escherichia coli assessed as live bacterial cells with membrane integrity loss at 1 uM incubated for 30 mins followed by 1 washing by propidium iodide staining based flow cytometry; assay type: functional; how it was run: as §2
Staphylococcus aureus [9] = test: Photobactericidal activity against Staphylococcus aureus assessed as PI-positive and PS-positive cell population at 1 uM incubated for 30 mins followed by 3 washings by propidium iodide staining based flow cytometry; assay type: functional; how it was run: as §2
Pseudomonas aeruginosa [10] = test: Photobactericidal activity against Pseudomonas aeruginosa assessed as dead bacteria with permeable membrane at 1 uM incubated for 30 mins followed by 1 washing by propidium iodide staining based flow cytometry; assay type: functional; how it was run: as §2
Staphylococcus aureus [11] = test: Photobactericidal activity against Staphylococcus aureus assessed as dead bacteria with permeable membrane at 1 uM incubated for 30 mins followed by 1 washing by propidium iodide staining based flow cytometry; assay type: functional; how it was run: as §2
Staphylococcus aureus [12] = test: Photobactericidal activity against Staphylococcus aureus at 1 uM after 30 mins by confocal laser scanning microscopy; assay type: functional, organism-based
How it was run: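 S. aureus inoculum was suspended in 1 µM conjugate for 30 min at 37 °C, washed three times with PBS, and imaged by confocal laser scanning microscopy at 100X to visualise bacteria-associated fluorescence.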

Pseudomonas aeruginosa [13] = test: Photobactericidal activity against Pseudomonas aeruginosa assessed as live bacterial population at 1 uM incubated for 30 mins followed by 3 washings by propidium iodide staining based flow cytometry; assay type: functional; how it was run: as §2
Pseudomonas aeruginosa [14] = test: Photobactericidal activity against Pseudomonas aeruginosa assessed as live bacterial population at 1 uM incubated for 30 mins followed by 1 washing by propidium iodide staining based flow cytometry; assay type: functional; how it was run: as §2
Escherichia coli [15] = test: Photobactericidal activity against Escherichia coli assessed as dead bacteria with permeable membrane at 1 uM incubated for 30 mins followed by 3 washings by propidium iodide staining based flow cytometry; assay type: functional; how it was run: as §2
NHDF [16] = test: Cytotoxicity against human NHDF cells assessed as reduction in cell viability at 5 to 5000 nM incubated under dark conditions for 2 hrs measured after 24 hrs by MTT assay; assay type: cell-based; conditions: 5 µM
Staphylococcus aureus [17] = test: Photobactericidal activity against Staphylococcus aureus assessed as live bacterial cells with membrane integrity loss at 1 uM incubated for 30 mins followed by 3 washings by propidium iodide staining based flow cytometry; assay type: functional; how it was run: as §2
Escherichia coli [18] = test: Photobactericidal activity against Escherichia coli assessed as dead bacteria with permeable membrane at 1 uM incubated for 30 mins followed by 1 washing by propidium iodide staining based flow cytometry; assay type: functional; how it was run: as §2
Pseudomonas aeruginosa [19] = test: Bactericidal activity against Pseudomonas aeruginosa CIP76110 incubated for 30 mins under dark conditions; assay type: organism-based; conditions: 0.5 h; how it was run: as §1
Pseudomonas aeruginosa [20] = test: Photobactericidal activity against Pseudomonas aeruginosa at 1 uM pretreated for 30 mins followed by compound wash out with subsequent irradiation with white light at 4.83 mW/cm2; assay type: functional, organism-based; how it was run: as §3
Escherichia coli [21] = test: Photobactericidal activity against Escherichia coli assessed as PI-positive and PS-positive cell population at 1 uM incubated for 30 mins followed by 1 washing by propidium iodide staining based flow cytometry; assay type: functional; how it was run: as §2
Pseudomonas aeruginosa [22] = test: Photobactericidal activity against Pseudomonas aeruginosa assessed as PI-positive and PS-positive cell population at 1 uM incubated for 30 mins followed by 3 washings by propidium iodide staining based flow cytometry; assay type: functional; how it was run: as §2
Escherichia coli [23] = test: Photobactericidal activity against Escherichia coli assessed as live bacterial population at 1 uM incubated for 30 mins followed by 1 washing by propidium iodide staining based flow cytometry; assay type: functional; how it was run: as §2
Pseudomonas aeruginosa [24] = test: Photobactericidal activity against Pseudomonas aeruginosa assessed as live bacterial cells with membrane integrity loss at 1 uM incubated for 30 mins followed by 3 washings by propidium iodide staining based flow cytometry; assay type: functional; how it was run: as §2
Escherichia coli [25] = test: Photobactericidal activity against Escherichia coli assessed as live bacterial population at 1 uM incubated for 30 mins followed by 3 washings by propidium iodide staining based flow cytometry; assay type: functional; how it was run: as §2
Escherichia coli [26] = test: Photobactericidal activity against Escherichia coli assessed as PI-positive and PS-positive cell population at 1 uM incubated for 30 mins followed by 3 washings by propidium iodide staining based flow cytometry; assay type: functional; how it was run: as §2
Pseudomonas aeruginosa [27] = test: Photobactericidal activity against Pseudomonas aeruginosa CIP76110 irradiated with white light at 4.83 mW/cm2 for 20 hrs; assay type: functional; conditions: CIP76110, light or radiation study; how it was run: as §1
Staphylococcus aureus [28] = test: Photobactericidal activity against Staphylococcus aureus assessed as live bacterial population at 1 uM incubated for 30 mins followed by 3 washings by propidium iodide staining based flow cytometry; assay type: functional; how it was run: as §2
Staphylococcus aureus [29] = test: Photobactericidal activity against Staphylococcus aureus CIP76.25 irradiated with white light at 4.83 mW/cm2 for 20 hrs; assay type: functional; conditions: CIP76.25, light or radiation study; how it was run: as §1
NHDF [30] = test: Cytotoxicity against human NHDF cells assessed as reduction in cell viability at 5 to 5000 nM irradiated with white light at 4.83 mW/cm2 for 2 hrs measured after 24 hrs by MTT assay; assay type: cell-based; conditions: 5 µM
Staphylococcus aureus [31] = test: Photobactericidal activity against Staphylococcus aureus assessed as live bacterial cells with membrane integrity loss at 1 uM incubated for 30 mins followed by 1 washing by propidium iodide staining based flow cytometry; assay type: functional; how it was run: as §2
Escherichia coli [32] = test: Photobactericidal activity against Escherichia coli assessed as live bacterial cells with membrane integrity loss at 1 uM incubated for 30 mins followed by 3 washings by propidium iodide staining based flow cytometry; assay type: functional; how it was run: as §2
Pseudomonas aeruginosa [33] = test: Photobactericidal activity against Pseudomonas aeruginosa assessed as dead bacteria with permeable membrane at 1 uM incubated for 30 mins followed by 3 washings by propidium iodide staining based flow cytometry; assay type: functional; how it was run: as §2
Pseudomonas aeruginosa [34] = test: Photobactericidal activity against Pseudomonas aeruginosa assessed as live bacterial cells with membrane integrity loss at 1 uM incubated for 30 mins followed by 1 washing by propidium iodide staining based flow cytometry; assay type: functional; how it was run: as §2
Staphylococcus aureus [35] = test: Photobactericidal activity against Staphylococcus aureus assessed as PI-positive and PS-positive cell population at 1 uM incubated for 30 mins followed by 1 washing by propidium iodide staining based flow cytometry; assay type: functional; how it was run: as §2

`CCCCCCCC(=O)N[C@@H](CSC1CC(=O)N(CCCCCC(=O)Nc2ccc(-c3c4nc(c(-c5cc[n+](C)cc5)c5ccc([nH]5)c(-c5cc[n+](C)cc5)c5nc(c(-c6cc[n+](C)cc6)c6ccc3[nH]6)C=C5)C=C4)cc2)C1=O)C(=O)N[C@H](C(=O)N[C@@H](CCCCN)C(=O)N[C@H]1CCNC(=O)[C@H]([C@@H](C)O)NC(=O)[C@H](CCCCN)NC(=O)[C@H](CCCCN)NC(=O)[C@H](CC(C)C)NC(=O)[C@@H](Cc2ccccc2)NC(=O)[C@H](CCCCN)NC1=O)[C@@H](C)O.[I-].[I-].[I-]` (some centres undefined) was tested, and the MBC (Escherichia coli [1]) was 0.8 µM, the Activity (Pseudomonas aeruginosa [2]) was 43.1% and the MBC (Escherichia coli [3]) was 25 µM. For the same molecule, the Activity (Staphylococcus aureus [4]) was 4.4%, the Activity (Staphylococcus aureus [5]) was “Active” and the Activity (Escherichia coli [6]) was “Active”. For the same molecule, the Activity (Staphylococcus aureus [7]) was 75.6%, the Activity (Escherichia coli [8]) was 14.6% and the Activity (Staphylococcus aureus [9]) was 5.8%. For the same molecule, the Activity (Pseudomonas aeruginosa [10]) was 19.3%, the Activity (Staphylococcus aureus [11]) was 1.6% and the Activity (Staphylococcus aureus [12]) was “Active”. It also gave an Activity (Pseudomonas aeruginosa [13]) of 31.6%, an Activity (Pseudomonas aeruginosa [14]) of 34.6% and an Activity (Escherichia coli [15]) of 5.2%. The Activity (NHDF [16]) was “Non-Toxic”, the Activity (Staphylococcus aureus [17]) was 19% and the Activity (Escherichia coli [18]) was 1.8%. For the same molecule, the MBC (Pseudomonas aeruginosa [19]) was > 100 µM, the Activity (Pseudomonas aeruginosa [20]) was “Active” and the Activity (Escherichia coli [21]) was 14%. The Activity (Pseudomonas aeruginosa [22]) was 28.9%, the Activity (Escherichia coli [23]) was 69.7% and the Activity (Pseudomonas aeruginosa [24]) was 1.9%. The Activity (Escherichia coli [25]) was 62.5%, the Activity (Escherichia coli [26]) was 22.8% and the MBC (Pseudomonas aeruginosa [27]) was 8 µM. For the same molecule, the Activity (Staphylococcus aureus [28]) was 70.8%, the MBC (Staphylococcus aureus [29]) was 1.2 µM and the Activity (NHDF [30]) was “Non-Toxic”. The Activity (Staphylococcus aureus [31]) was 19.7%, the Activity (Escherichia coli [32]) was 9.6% and the Activity (Pseudomonas aeruginosa [33]) was 37.7%. For the same molecule, the Activity (Pseudomonas aeruginosa [34]) was 3% and the Activity (Staphylococcus aureus [35]) was 3.2%.
In the case of `CCCCCCCC(=O)N[C@@H](CS)C(=O)N[C@H](C(=O)N[C@@H](CCCCN)C(=O)N[C@H]1CCNC(=O)[C@H]([C@@H](C)O)NC(=O)[C@H](CCCCN)NC(=O)[C@H](CCCCN)NC(=O)[C@H](CC(C)C)NC(=O)[C@@H](Cc2ccccc2)NC(=O)[C@H](CCCCN)NC1=O)[C@@H](C)O`, the MBC (Escherichia coli [1]) was 50 µM (≈ 65.2 µg/mL), the MBC (Escherichia coli [3]) was 50 µM (≈ 65.2 µg/mL) and the MBC (Pseudomonas aeruginosa [19]) was > 100 µM. For the same molecule, the MBC (Pseudomonas aeruginosa [27]) was > 100 µM.
